In the library only some 3.1% were active in any assay of this set; here they are far more common.
KCNQ1 act: human KCNQ1 channel potentiation or activation. CHO-K1 KCNQ1, thallium flux FluxOR fluorescence; stronger effect = higher value. B-score at 10 µM. AID 2648. actives 0.35% (n = 310,000);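 active = fluorescence ratio B-score, a plate-corrected score, at least three library SD, with initial intensity B-score within 5 SD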
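Test system: CHO-K1 cells stably expressing KCNQ1 / Medium: assay buffer / Also added: depolarizing K+/Tl+ stimulus, K2SO4 and Tl2SO4 each 12.5 mM in 5x stock / Incubation: 90 min dye loading and 20 min compound exposure, both at room temperature / Signal: thallium influx via FluxOR fluorescence, kinetic imaging / Evaluation: B score of baseline-normalized fluorescence ratio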
KCNK9 block: blocks the human KCNK9 two-pore domain potassium channel; Q9NPC2; HEK293 KCNK9, FluxOR thallium flux fluorescence; stronger effect = lower value; B-score at 10 µM; actives 1.2% (n = 310,000);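 active = ratio B-score over 3 SD below the library mean, with starting fluorescence within 5 SD of its mean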;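 also: negative B-score means less thallium flux so channel inhibition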
KCNK3 block: human KCNK3 channel inhibition, primary screen. O14649. CHO-KCNK3 thallium flux, FluxOR fluorescence; stronger effect = lower value. B-score at 10 µM. actives 0.84% (n = 340,000);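 active = B-score under library mean minus 4 SD, starting fluorescence ratio at most library mean plus 5 SD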;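 also: more negative B-score means stronger inhibition of thallium flux through KCNK3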
Target sequence (O14649 whole entry, looked up): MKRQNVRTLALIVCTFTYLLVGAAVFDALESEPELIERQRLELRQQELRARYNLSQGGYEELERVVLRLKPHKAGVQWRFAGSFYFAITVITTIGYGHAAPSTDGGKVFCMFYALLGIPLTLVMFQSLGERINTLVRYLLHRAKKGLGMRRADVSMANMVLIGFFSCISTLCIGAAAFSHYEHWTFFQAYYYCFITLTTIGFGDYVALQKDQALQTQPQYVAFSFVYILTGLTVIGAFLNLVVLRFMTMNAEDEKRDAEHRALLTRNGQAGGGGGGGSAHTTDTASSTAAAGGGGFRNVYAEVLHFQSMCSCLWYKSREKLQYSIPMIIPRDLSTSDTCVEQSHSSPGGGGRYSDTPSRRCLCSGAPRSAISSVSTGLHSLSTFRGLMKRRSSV
KCNQ1 inh: blocks the human KCNQ1 potassium channel; actives 1.3% (n = 310,000); B-score at 10 µM; P51787; AID 2642; CHO-K1 KCNQ1, FluxOR thallium flux fluorescence; stronger effect = higher value;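 active = compounds whose thallium flux B-score, printed positive for inhibition, exceeds three library SD while starting fluorescence stays within three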;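 also: channel opened by potassium depolarization with thallium stimulus after 20 min compound exposure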
hERG rescue: compounds protecting human hERG from proarrhythmic drug block | CHO-hERG, FluxOR thallium flux, dofetilide IC70 present | activation (rescue from dofetilide block), less the hit threshold, % at 10 µM | actives 0.51% (n = 310,000) | AID 1511;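 active = activation above the mean of controls blocked by dofetilide plus 5 SD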;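 also: thallium influx through hERG after potassium depolarization seen as dye fluorescence rise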
* marks the source's active call; other numbers are inactive results; i = inactive; · = no result shown.

SMILES	KCNQ1 act	KCNK9 block	KCNK3 block	KCNQ1 inh	hERG rescue
CCCCN(C(=O)COC(=O)COc1c(C)cc(C)cc1C)c1c(N)n(CCC)c(=O)[nH]c1=O	i	i	i	i	-14
Cc1ccc(NC(=O)c2cc3cccc([N+](=O)[O-])c3[nH]2)cc1	i	i	i	i	-10
Cc1ccnc(NC(=O)CNC(=O)c2ccc3c(c2)OCO3)c1	15*	i	i	i	-6
CCN(CC)CCCN(C(=O)c1cccs1)c1nc(-c2ccc(OC)cc2)cs1	i	i	i	i	-13
CC(CCc1ccccc1)NC(=O)C1CCCN(C(=O)c2cc3sccc3n2C)C1 (stereo not drawn)	i	i	i	i	0
CC(C)(C)c1ccc(C(CC(=O)O)NC(=O)Cc2ccccc2)cc1 (stereo not drawn)	i	i	i	i	-6
Cc1oc(-c2ccccc2Cl)nc1CS(=O)(=O)CC(=O)NC1CCCC1	i	i	i	i	-11
CCOC(=O)c1csc(NC(=O)CN2CCCCC2)n1	i	i	i	i	-3
Cc1nn(-c2ccc(Cl)cc2)c2sc(C(=O)c3c(N)n(C)c(=O)n(C)c3=O)cc12	i	i	i	i	24*
Cc1cc(C)c(S(=O)(=O)c2ccccc2)c(OC(=O)c2c(Cl)cccc2Cl)n1	i	-7.2*	i	i	-7
Cc1cc(Br)ccc1NC(=S)Nc1cccc([N+](=O)[O-])c1	i	i	i	10*	-18
COCCN(CCOC)c1nc(S(=O)(=O)c2ccc(C)cc2)c(Cl)s1	i	-7.8*	i	i	-5
CCN(CC)c1ccc(S(=O)(=O)N2CCCCC2)cc1NC(=O)CSCc1c(C)noc1C	·	·	i	·	·
CCN(CC)C1=CC(=[N+]2CCCC2)CC(C)(C)C1	i	i	i	i	-10
CCCCOC(=O)c1ccc(NC(=S)NC(=O)c2ccco2)cc1	11*	i	i	i	0
COc1ccc(OC)c(NC(=O)C(=O)NNC(=O)c2cccs2)c1	i	i	i	i	5.5*
COc1ccc(CNC(=O)CN(Cc2ccc(C)cc2)C(=O)c2csnn2)cc1	i	i	i	i	-3
Nc1ccc2nc(SCc3ccc([N+](=O)[O-])cc3)sc2c1	i	i	i	i	-8
COc1ccc(CNC(=O)N2CCN(c3ccccc3OC)CC2)cc1	i	i	i	i	-10
CC1CN(c2ccc([N+](=O)[O-])c(NCCOc3ccc(Cl)cc3)c2)CC(C)N1 (stereo not drawn)	i	i	i	9*	-30
CC1CCCCC12NC(=O)N(CC(=O)Nc1ccc(N3CCCCC3)cc1)C2=O (stereo not drawn)	·	·	i	·	·
COc1ccc(-c2noc(CN(C)C(=O)c3ccoc3C)n2)cc1	i	i	i	i	-4
COC(=O)[C@@]12CCCN1[C@H](c1ccc(-c3cccc(Cl)c3)cc1)[C@H]1C(=O)N(C)C(=O)[C@H]12	i	-7.1*	i	i	-15
CCN(C(=S)NC(=O)c1ccccc1Br)C1CCCCC1	36*	i	i	i	57*
Cc1ccccc1NC(=O)c1nn(C)c2c1CS(=O)(=O)c1ccccc1-2	i	i	i	i	-8
SMILES	KCNQ1 act	KCNK9 block	KCNK3 block	KCNQ1 inh	hERG rescue
CCOC(=O)Cc1csc(SCC(=O)N(CC(C)C)c2c(N)n(Cc3ccccc3)c(=O)[nH]c2=O)n1	i	i	i	i	-9
C=CC(C)(C)c1c(O)c(CC=C(C)C)c(O)c2c(=O)c3ccc(O)c(O)c3oc12	i	i	i	6*	-9
Cc1ccc2c(C)c(C(=O)N(C)C(C)c3ccon3)oc2c1C (stereo not drawn)	i	i	i	i	-6
CN(Cc1ccccc1F)c1nc(-c2cccs2)nc2ccccc12	i	-8*	i	6*	-18
O=S(=O)(c1ccccc1Cl)N1CCC(Cc2ccccc2)CC1	i	i	i	6*	-18
CCN(C(=O)CSc1ncccn1)c1cccc2ccccc12	·	·	i	·	·
O=C(CSc1nnc(SCc2ccccc2)s1)N/N=C/C=C/c1ccccc1[N+](=O)[O-]	i	-7.8*	i	i	-13
COc1ccc([C@@H]2[C@@H]3C(=O)N(C(C)(C)C)C(=O)[C@@H]3[C@]3(Cc4ccccc4)C(=O)N(c4cccc(Cl)c4)C(=O)N23)cc1	i	i	i	i	-9
